Assay results taken from ChEMBL document CHEMBL4665848, “Constituents of Bupleurum praealtum and Bupleurum veronense with Potential Immunomodulatory Activity” (J Nat Prod, 2020).
The source made the active and inactive calls. The calls are words filed in the database; no cut-off is given here.

How the values were obtained:
[1] = Cytotoxicity against Wistar rat splenocytes assessed as reduction in cell viability at 10^-5 to 10^-1 mM after 24 hrs by MTT assay; assay type: tissue-based; conditions: splenocyte, dose 0.00001-0.1 mM
Outline: (§1)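 Freshly isolated primary rat spleen lymphocytes and peritoneal macrophages, cultured separately. Read-out is MTT metabolism, taken as mitochondrial reductase activity. Values are mean percentages with SD, relative to RPMI-treated control cells.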

[2] = Cytotoxicity against Wistar rat splenocytes assessed as lysosomal activity at 10^-5 to 10^-1 mM after 24 hrs by neutral red dye-based assay; assay type: tissue-based; conditions: splenocyte, dose 0.00001-0.1 mM
Outline: (§2)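 Freshly isolated primary rat splenocytes and peritoneal macrophages. Read-out is neutral red accumulation, taken as lysosomal function. Results are compared with RPMI-treated control cells.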

[3] = system: Peritoneal macrophage; experiment: Cytotoxicity against Wistar rat peritoneal macrophages assessed as reduction in cell viability at 10^-5 to 10^-1 mM after 24 hrs by MTT assay; assay type: cell-based; conditions: dose 0.00001-0.1 mM; outline: as §1
[4] = system: Peritoneal macrophage; experiment: Cytotoxicity against Wistar rat peritoneal macrophages assessed as assessed as lysosomal activity at 10^-5 to 10^-1 mM after 24 hrs by neutral red dye-based assay; assay type: cell-based; conditions: dose 0.00001-0.1 mM; outline: as §2
[5] = system: Peritoneal macrophage; experiment: Inhibition of MPO in Wistar rat peritoneal macrophages assessed as oxidation of 1,2-diaminobenzene at 10^-5 to 10^-1 mM; assay type: tissue-based; conditions: dose mM 0.00001-0.1, time 24.0 hrs
[6] = Cytotoxicity against Wistar rat splenocytes assessed as lysosomal activity at 100 uM after 24 hrs by neutral red dye-based assay; assay type: tissue-based; conditions: splenocyte; outline: as §2
[7] = system: Peritoneal macrophage; experiment: Cytotoxicity against Wistar rat peritoneal macrophages assessed as lysosomal activity at 10 to 100 uM after 24 hrs by neutral red dye-based assay; assay type: cell-based; conditions: dose 10-100 µM; outline: as §2
[8] = Cytotoxicity against Wistar rat splenocytes assessed as reduction in cell viability at 100 uM after 24 hrs by MTT assay; assay type: tissue-based; conditions: splenocyte; outline: as §1
[9] = system: Peritoneal macrophage; experiment: Cytotoxicity against Wistar rat peritoneal macrophages assessed as reduction in cell viability at 100 uM after 24 hrs by MTT assay; assay type: cell-based; outline: as §1
[10] = system: Peritoneal macrophage; experiment: Cytotoxicity against Wistar rat peritoneal macrophages assessed as lysosomal activity at 100 uM after 24 hrs by neutral red dye-based assay; assay type: cell-based; outline: as §2

SMILES | Activity [1] | Activity [2] | Activity [3] | Activity [4] | inhibition [5] | Activity [6] | Activity [7] | Activity [8] | Activity [9] | Activity [10]
CC/C=C/C=C/C=C/C=C\CCCCOC(=O)[C@H](O)C(C)C | Non-Toxic | Non-Toxic | Non-Toxic | Non-Toxic | Active |  |  |  |  | 
CC/C=C/C=C/C=C/C=C\CCCCOC(=O)[C@H](OC(C)=O)C(C)C | Non-Toxic | Non-Toxic | Non-Toxic | Non-Toxic |  |  |  |  |  | 
COc1ccc(C[C@H]2COC(=O)[C@@H]2Cc2ccc(OC)c(OC)c2)cc1OC |  |  |  |  |  | Non-Toxic | Non-Toxic |  |  | 
CC/C=C/C=C/C=C/C=C/[C@@H]1CCC(=O)O1 |  |  |  |  | Active | Toxic |  | Toxic | Toxic | Toxic
